In brackets after ≈: the same amount, converted by molar mass.
Columns and labels:
[1] = Cytotoxicity against mouse J774.1 cells assessed as cell viability after 72 hrs by MTT assay; assay type: cell-based; conditions: J774.1, 72 h
[2] = Selectivity index, ratio of IC50 for mouse J774.1 cells to IC50 for axenic amastigote stage of Leishmania amazonensis MHOM/BR/76/LTB-012; assay type: toxicity; conditions: read-out: Ratio IC50
[3] = Aqueous stability of the compound in Tris.HCl buffer at pH 8.3 at 1 mM after 24 hrs by spectrophotometric analysis; assay type: physicochemical; conditions: pH 8.3, 24 h, 1000 µM
Procedure, shortened: (§1)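 Compound from DMSO stock, 1 mM final in aqueous buffer (KCl·HCl pH 2, acetate pH 5, Tris·HCl pH 7.4 or 8.3), incubated 37 °C for 24 h. Absorbance spectrum 250–450 nm compared with a freshly prepared, unincubated solution. TLC of ethyl acetate extracts to confirm or exclude decomposition products.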

Leishmania amazonensis = test: Leishmanicidal activity against axenic amastigote stage of Leishmania amazonensis MHOM/BR/76/LTB-012 assessed as growth inhibition after 72 hrs by MTT assay; assay type: functional, organism-based; conditions: MHOM/BR/76/LTB-012, 72 h
Procedure, shortened: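 L. amazonensis axenic amastigotes (MHOM/BR/76/LTB-012), weekly passages in MAA/20 at 32 °C, 5% CO2. Seeded in 96-well plates; compounds in DMSO at 100 to 1 final, 72 h. MTT added for 4 h, stopped with 50% isopropanol–10% SDS, 30 min agitation at room temperature, A570. Triplicate; % inhibition versus control, IC50 from several concentrations.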

[4] = Aqueous stability of the compound in KCl.HCl buffer at pH 2 at 1 mM after 24 hrs by spectrophotometric analysis; assay type: physicochemical; conditions: pH 2, 24 h, 1000 µM; procedure, shortened: as §1
[5] = Selectivity index, ratio of IC50 for mouse J774.1 cells to MIC for Mycobacterium tuberculosis H37Rv; assay type: functional
Procedure, shortened: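 Cytotoxicity: J774.1 macrophages in DMEM with 4 mM L-glutamine and 10% heat-inactivated FCS, seeded at 5 × 10^4/well, attached 48 h at 37 °C, 5% CO2. Exposed 48 h to 12.5–400.0 µM compound or vehicle. MTT at 0.1 mg/mL final for 3 h, formazan dissolved in DMSO/glycine buffer pH 10.5, A560 read. IC50 by linear regression, divided by the MIC against the same MTB strain.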

Salmonella typhimurium [6] = test: Mutagenicity in Salmonella typhimurium TA98 at 6.2 to 500 ug/plate in absence of S9 fraction; assay type: toxicity, organism-based; conditions: salmonella enterica subsp. enterica serovar typhimurium
Procedure, shortened: (§2)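 Direct plate incorporation with S. typhimurium TA98 on minimal glucose agar (Vogel-Bonner E, 40% glucose). Compounds in DMSO assayed in triplicate at doses starting from the highest non-toxic dose, with or without Aroclor-treated mouse liver S9. Controls: DMSO, 4-nitro-o-phenylenediamine (−S9), 2-aminofluorene (+S9). Revertants counted manually; mutagenic if ≥2× negative control at two consecutive doses.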

Plasma = test: Metabolic stability in human plasma at pH 3 at 40 uM after 3 hrs; assay type: ADME, cell-free; conditions: pH 3, 3 h
[7] = Aqueous stability of the compound in acetate buffer at pH 5 at 1 mM after 24 hrs by spectrophotometric analysis; assay type: physicochemical; conditions: pH 5, 24 h, 1000 µM; procedure, shortened: as §1
[8] = system: Mycobacterium tuberculosis; test: Antimycobacterial activity against Mycobacterium tuberculosis H37Rv assessed as growth inhibition after 5 days by MTT assay; assay type: functional; conditions: 120 h
Procedure, shortened: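 MTB inoculum made from 20–30-day slant growth in Tween 80/0.2% BSA, adjusted to McFarland No. 1, then diluted in 7H9GC broth (Middlebrook 7H9, glycerol, Casitone, OADC). Final inoculum about 1.2 × 10^6 CFU/mL. Compounds taken from DMSO stock to final 0.4–25 in broth, with a DMSO control. Plates run 5 days at 37 °C, then tetrazolium (MTT)–Tween 80 added for a further 24 h at 37 °C. Read-out is MIC.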

Trypanosoma cruzi [9] = test: Trypanosomicidal activity against axenic epimastigote stage of Trypanosoma cruzi Tulahuen 2 assessed as growth inhibition; assay type: functional, organism-based
Procedure, shortened: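 Tulahuen 2 epimastigotes grown axenically at 28 °C in BHI-tryptose with 5% FCS, harvested late log phase, 3×10^6/mL in 24-well plates. Compound added from DMSO stock (≤1% DMSO). Growth as A590 at day 0 and day 5; % inhibition from blank-corrected absorbances; ID50 = concentration halving absorbance relative to untreated controls.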

[10] = Cytotoxicity against mouse J774.1 cells assessed as cell viability after 48 hrs by MTT assay; assay type: cell-based; conditions: J774.1, 48 h
Procedure, shortened: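 J774.1 macrophages in DMEM with 4 mM L-glutamine and 10% heat-inactivated FCS, 5×10^4 cells/well, attached 48 h at 37 °C, 5% CO2. Exposed 48 h to compounds (12.5–400.0 µM) or vehicle. MTT 0.1 mg/mL final, 3 h at 37 °C; formazan dissolved in DMSO/glycine buffer pH 10.5, A560. IC50 by linear regression versus solvent control.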

[11] = Aqueous stability of the compound in Tris.HCl buffer at pH 7.4 at 1 mM after 24 hrs by spectrophotometric analysis; assay type: physicochemical; conditions: pH 7.4, 24 h, 1000 µM; procedure, shortened: as §1
Salmonella typhimurium [12] = test: Mutagenicity in Salmonella typhimurium TA98 at 6.2 to 500 ug/plate in presence of S9 fraction; assay type: toxicity, organism-based; conditions: salmonella enterica subsp. enterica serovar typhimurium; procedure, shortened: as §2
Trypanosoma cruzi [13] = test: Trypanosomicidal activity against amastigote stage of Trypanosoma cruzi Tulahuen C4 transfected with beta-D-galactosidase infected in african green monkey Vero cells assessed as growth inhibition incubated 5 days prior to beta-D-galactopyranoside addition measured after 4 to 5 hrs by colorimetric assay; assay type: functional, organism-based
Procedure, shortened: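 VERO monolayer in phenol red-free RPMI 1640 with 10% FCS, infected with 5×10^4 LacZ-transfected Tulahuen C4 trypomastigotes/well, 24 h at 37 °C, 5% CO2. Compounds added for 5 days. CPRG substrate added, 4–5 h at 37 °C, A570. Actives (>50% inhibition) retested in duplicate at 10.0–0.16; IC50 by logarithmic regression versus untreated control.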

[14] = Selectivity index, ratio of IC50 for mouse J774.1 cells to IC50 for amastigote stage of Trypanosoma cruzi Tulahuen C4; assay type: toxicity; conditions: read-out: Ratio IC50
[15] = Ratio of compound IC50 to amphotericin B IC50 for mouse J774.1 cells; assay type: ADME; conditions: read-out: Ratio IC50
Salmonella typhimurium [16] = test: Mutagenicity in Salmonella typhimurium TA98 at 20 ug/plate in absence of S9 fraction; assay type: toxicity, organism-based; conditions: salmonella enterica subsp. enterica serovar typhimurium
Procedure, shortened: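 TA98 direct plate incorporation on minimal glucose agar (Vogel-Bonner E, 40% glucose), without S9. Compounds in DMSO were run in triplicate, highest dose nontoxic to bacteria. 4-nitro-o-phenylenediamine (20.0 per plate) was the positive control and DMSO the negative. Revertants were counted manually. Mutagenic meant at least double the negative-control revertants at two consecutive doses. Values are means of two independent experiments.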

Salmonella typhimurium [17] = test: Mutagenicity in Salmonella typhimurium TA98 at 500 ug/plate in presence of S9 fraction; assay type: toxicity, organism-based; conditions: salmonella enterica subsp. enterica serovar typhimurium; procedure, shortened: as §2
Salmonella typhimurium [18] = test: Mutagenicity in Salmonella typhimurium TA98 at 500 ug/plate in absence of S9 fraction; assay type: toxicity, organism-based; conditions: salmonella enterica subsp. enterica serovar typhimurium; procedure, shortened: as §2

Row | Structure (SMILES) | IC50 [1] [µM] | selectivity ratio [2] | Stability [3] | IC50 (Leishmania amazonensis) [µM] | Stability [4] | Selectivity Index [5] | Activity (Salmonella typhimurium [6]) | Stability (Plasma) | Stability [7] | MIC [8] [µM] | IC50 (Trypanosoma cruzi [9]) [µM] | IC50 [10] [µM] | Stability [11] | Activity (Salmonella typhimurium [12]) | IC50 (Trypanosoma cruzi [13]) [µM] | selectivity ratio [14] | selectivity ratio [15] | Activity (Salmonella typhimurium [16]) | Activity (Salmonella typhimurium [17]) | Activity (Salmonella typhimurium [18])
1 | C[C@@H]1[C@H](O)[C@@H](C)/C=C/C=C/C=C/C=C/C=C/C=C/C=C/[C@H](O[C@@H]2O[C@H](C)[C@@H](O)[C@H](N)[C@@H]2O)C[C@@H]2O[C@](O)(C[C@@H](O)C[C@@H](O)[C@H](O)CC[C@@H](O)C[C@@H](O)CC(=O)O[C@H]1C)C[C@H](O)[C@H]2C(=O)O [AMPHOTERICIN B] | 0.52 | 4.7 | – | – | – | – | – | – | – | – | – | – | – | – | – | – | – | – | – | –
2 | Cc1c(/C=N/NC(=O)c2ccncc2)no[n+]1[O-] | – | > 16 | Stable | 25.3 | Stable | >250 | Non-toxic | Stable | Stable | 1.6 (≈ 0.396 µg/mL) | > 300 | > 400 | Stable | Non-toxic | > 40.5 | – | – | – | – | –
3 | O=C(N/N=C/c1ccc2no[n+]([O-])c2c1)c1ccc2c(c1)OCO2 | – | 134 | – | 1.3 | – | <2 | Non-toxic | – | – | > 76.7 | 50 | 174 | – | Non-toxic | > 28.4 | < 5 | 28.5 | – | – | –
4 | Nc1ccc([N+](=O)[O-])cc1N | – | – | – | – | – | – | – | – | – | – | – | – | – | – | – | – | – | Toxic | – | –
5 | Cc1[nH]cnc1C(=O)N/N=C/c1ccc2no[n+]([O-])c2c1 | – | – | – | – | – | 0.8 | – | – | – | 43.7 (≈ 12.5 µg/mL) | 172 | 33.9 | – | – | > 35 | < 1 | – | – | Toxic | Toxic
6 | O=C(N/N=C/c1ccc2no[n+]([O-])c2c1)c1cnn(-c2ccccc2)c1 | – | 27 | – | 1.4 | – | <2 | – | – | – | > 17.9 | 29.5 | 37.1 | – | – | > 30.9 | – | 5 | – | – | –

— ChEMBL document CHEMBL2331334, “Hybrid furoxanyl N-acylhydrazone derivatives as hits for the development of neglected diseases drug candidates” (Eur J Med Chem, 2013)
